# From ChEMBL document CHEMBL5532673, “Design and Discovery of Novel NLRP3 Inhibitors and PET Imaging Radiotracers Based on a 1,2,3-Triazole-Bearing Scaffold” (J Med Chem, 2024)
# Calls of active or inactive are those of the source. No cut-off for these calls is given here.
# Columns and labels:
# [1] = biological target: NACHT, LRR and PYD domains-containing protein 3 (Mus musculus, UniProt Q8R4B8); test: Inhibition of NLRP3 inflammasome activation in LPS treated mouse J774.A1 cells assessed as inhibition of ATP-stimulated IL-1beta secretion pre-incubated for 30 mins followed by ATP addition measured after 30 mins by ELISA; type: cell-based
# In short: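 Murine J774A.1 macrophages seeded at 1×10^5 cells/well overnight, then primed with E. coli O111:B4 LPS (final 1 µg/mL) for 4.5 h. Compounds added for 30 min, then ATP (5 mM) for 30 min to activate NLRP3. IL-1β released into the supernatant quantified by mouse IL-1β ELISA.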
# [2] = biological target: T1, Interferon-inducible protein AIM2 (Mus musculus) (UniProt Q91VJ1); test: Inhibition of AIM2 inflammasome activation in LPS treated mouse J774.A1 cells assessed as inhibition of IL-1beta secretion at 3 uM pre-incubated for 1 hr followed by Poly (dA:dT) stimulation for 4 hrs by ELISA; type: cell-based; conditions: time 5.0 hrs
# T1 sequence (whole entry): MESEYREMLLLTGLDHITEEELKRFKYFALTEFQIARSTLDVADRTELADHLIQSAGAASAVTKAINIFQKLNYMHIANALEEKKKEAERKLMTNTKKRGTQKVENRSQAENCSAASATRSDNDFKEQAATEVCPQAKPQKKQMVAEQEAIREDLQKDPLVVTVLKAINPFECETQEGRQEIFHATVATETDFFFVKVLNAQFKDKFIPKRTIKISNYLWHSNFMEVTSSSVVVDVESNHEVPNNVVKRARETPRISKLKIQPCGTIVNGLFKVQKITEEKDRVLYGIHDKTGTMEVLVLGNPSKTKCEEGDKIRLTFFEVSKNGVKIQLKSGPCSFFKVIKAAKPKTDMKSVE
# In short: (§1)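 J774A.1 cells at 1×10^5/well, plated overnight. Co-treated with LPS (1 µg/mL) and compound for 1 h. AIM2 triggered by poly(dA:dT) (4 µg/mL) transfected with Lipofectamine 2000 for 4 h. NLRC4 triggered by flagellin (1 µg/mL) delivered with a transfection kit for 6 h. Supernatant IL-1β read by mouse ELISA.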
# [3] = biological target: T1, Interferon-inducible protein AIM2 (Mus musculus); test: Inhibition of AIM2 inflammasome activation in LPS treated mouse J774.A1 cells assessed as inhibition of IL-1beta secretion at 10 uM pre-incubated for 1 hr followed by Poly (dA:dT) stimulation for 4 hrs by ELISA; type: cell-based; conditions: time 5.0 hrs; in short: as §1
# [4] = biological target: NLR family CARD domain-containing protein 4 (Mus musculus) (UniProt Q3UP24); test: Inhibition of NLRC4 inflammasome activation in LPS treated mouse J774.A1 cells assessed as inhibition of IL-1beta secretion at 3 uM pre-incubated for 1 hr followed by flagellin stimulation for 6 hrs by ELISA; type: cell-based; conditions: time 7.0 hrs; in short: as §1
# [5] = biological target: NLR family CARD domain-containing protein 4 (Mus musculus) (UniProt Q3UP24); test: Inhibition of NLRC4 inflammasome activation in LPS treated mouse J774.A1 cells assessed as inhibition of IL-1beta secretion at 10 uM pre-incubated for 1 hr followed by flagellin stimulation for 6 hrs by ELISA; type: cell-based; conditions: time 7.0 hrs; in short: as §1
# [6] = biological target: NACHT, LRR and PYD domains-containing protein 3 (Mus musculus) (UniProt Q8R4B8); test: Inhibition of NLRP3 inflammasome activation in LPS treated mouse J774.A1 cells assessed as inhibition of TNF-alpha secretion at <=3 uM followed by LPS addition measured after 4.5 hrs by ELISA; type: cell-based
# [7] = biological target: NACHT, LRR and PYD domains-containing protein 3 (Mus musculus) (UniProt Q8R4B8); test: Inhibition of NLRP3 inflammasome activation in LPS treated mouse J774.A1 cells assessed as inhibition of ATP-stimulated IL-1beta secretion at 0.1 to 1 uM pre-incubated for 30 mins followed by ATP addition measured after 30 mins by ELISA; type: cell-based; conditions: dose 0.1-1 µM, time 60.0 min
# In short: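 J774A.1 cells plated at 1 × 10^5 cells/well overnight, primed with E. coli 0111:B4 LPS (final 1 μg/mL) for 4.5 h. Compound added for 30 min, then ATP (5 mM) for 30 min to activate NLRP3. IL-1β in supernatant measured by mouse IL-1β ELISA.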
# [8] = biological target: NACHT, LRR and PYD domains-containing protein 3 (Mus musculus) (UniProt Q8R4B8); test: Inhibition of NLRP3 inflammasome activation in LPS treated mouse J774.A1 cells assessed as inhibition of nigericin-stimulated IL-1beta secretion at 0.1 to 1 uM pre-incubated for 30 mins followed by nigericin addition measured after 30 mins by ELISA; type: cell-based; conditions: dose 0.1-1 µM, time 60.0 min
# [9] = biological target: NACHT, LRR and PYD domains-containing protein 3 (Mus musculus) (UniProt Q8R4B8); test: Inhibition of NLRP3 inflammasome activation in LPS treated mouse J774.A1 cells assessed as inhibition of TNF-alpha secretion at 0.1 to 10 uM followed by LPS addition measured after 4.5 hrs by ELISA; type: cell-based; conditions: dose 0.1-10 µM
# [10] = biological target: NACHT, LRR and PYD domains-containing protein 3 (Mus musculus) (UniProt Q8R4B8); test: Binding affinity to NLRP3 in wild type C57BL/6 mouse brain incubated for 20 mins by autoradiography; type: tissue-based; conditions: tested as the 11C-labelled form
# In short: (§2)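 Frozen mouse brain sections preincubated in 50 mM Tris-HCl pH 7.4 for 30 min at ambient temperature, then incubated 20 min at ambient temperature with [11C]8 (5 mCi/L, ~1 nM). For blocking, unlabeled ligand (10 μM) added to the incubation solution beforehand (n = 4). Sections washed in Tris-HCl (3 × 5 min), dried, exposed to imaging plates 120 min; ROI signal given as DLU/mm2.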
# [11] = biological target: NACHT, LRR and PYD domains-containing protein 3 (Mus musculus) (UniProt Q8R4B8); test: Binding affinity to NLRP3 in wild type C57BL/6 mouse brain incubated for 20 mins in presence of compound 8 by autoradiography; type: tissue-based; conditions: tested as the 11C-labelled form; in short: as §2
# [12] = biological target: NACHT, LRR and PYD domains-containing protein 3 (Mus musculus) (UniProt Q8R4B8); test: Binding affinity to NLRP3 in wild type C57BL/6 mouse brain incubated for 20 mins in presence of compound MCC950 by autoradiography; type: tissue-based; conditions: tested as the 11C-labelled form; in short: as §2
# [13] = biological target: NACHT, LRR and PYD domains-containing protein 3 (Mus musculus) (UniProt Q8R4B8); test: Binding affinity to NLRP3 in C57BL/6 mouse brain expressing nIrp3-/- incubated for 20 mins by autoradiography; type: tissue-based; conditions: tested as the 11C-labelled form; in short: as §2
# [14] = Drug uptake in monkey brain assessed as standardized uptake value at iv administration by PET/MR imaging analysis; type: ADME, organism-based, Macaca mulatta; conditions: rhesus monkey, in vivo
# In short: (§3)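 Single rhesus macaque (n=1). Radiotracer 5.20 mCi given i.v. through an antecubital catheter. Dynamic PET/MR acquired on a 3T scanner with a BrainPET insert, 3D-OSEM reconstruction, registration to the INIA19/NeuroMaps atlas. Regional activity expressed as SUV, with an arterial line for plasma metabolite analysis.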
# [15] = Drug uptake in monkey cerebellum at iv administration by PET/MR imaging analysis; type: ADME, organism-based, Macaca mulatta; conditions: rhesus monkey, in vivo; in short: as §3
# [16] = Drug uptake in monkey hippocampus at iv administration by PET/MR imaging analysis; type: ADME, organism-based, Macaca mulatta; conditions: rhesus monkey, in vivo; in short: as §3
# [17] = Drug uptake in monkey insula at iv administration by PET/MR imaging analysis; type: ADME, organism-based, Macaca mulatta; conditions: rhesus monkey, in vivo; in short: as §3
# [18] = Drug uptake in monkey putamen at iv administration by PET/MR imaging analysis; type: ADME, organism-based, Macaca mulatta; conditions: rhesus monkey, in vivo; in short: as §3
# [19] = Drug uptake in monkey thalamus at iv administration by PET/MR imaging analysis; type: ADME, organism-based, Macaca mulatta; conditions: rhesus monkey, in vivo; in short: as §3
# Chain of NACHT, LRR and PYD domains-containing protein 3 (Mus musculus) (Q8R4B8 whole entry, the tested form may be a part): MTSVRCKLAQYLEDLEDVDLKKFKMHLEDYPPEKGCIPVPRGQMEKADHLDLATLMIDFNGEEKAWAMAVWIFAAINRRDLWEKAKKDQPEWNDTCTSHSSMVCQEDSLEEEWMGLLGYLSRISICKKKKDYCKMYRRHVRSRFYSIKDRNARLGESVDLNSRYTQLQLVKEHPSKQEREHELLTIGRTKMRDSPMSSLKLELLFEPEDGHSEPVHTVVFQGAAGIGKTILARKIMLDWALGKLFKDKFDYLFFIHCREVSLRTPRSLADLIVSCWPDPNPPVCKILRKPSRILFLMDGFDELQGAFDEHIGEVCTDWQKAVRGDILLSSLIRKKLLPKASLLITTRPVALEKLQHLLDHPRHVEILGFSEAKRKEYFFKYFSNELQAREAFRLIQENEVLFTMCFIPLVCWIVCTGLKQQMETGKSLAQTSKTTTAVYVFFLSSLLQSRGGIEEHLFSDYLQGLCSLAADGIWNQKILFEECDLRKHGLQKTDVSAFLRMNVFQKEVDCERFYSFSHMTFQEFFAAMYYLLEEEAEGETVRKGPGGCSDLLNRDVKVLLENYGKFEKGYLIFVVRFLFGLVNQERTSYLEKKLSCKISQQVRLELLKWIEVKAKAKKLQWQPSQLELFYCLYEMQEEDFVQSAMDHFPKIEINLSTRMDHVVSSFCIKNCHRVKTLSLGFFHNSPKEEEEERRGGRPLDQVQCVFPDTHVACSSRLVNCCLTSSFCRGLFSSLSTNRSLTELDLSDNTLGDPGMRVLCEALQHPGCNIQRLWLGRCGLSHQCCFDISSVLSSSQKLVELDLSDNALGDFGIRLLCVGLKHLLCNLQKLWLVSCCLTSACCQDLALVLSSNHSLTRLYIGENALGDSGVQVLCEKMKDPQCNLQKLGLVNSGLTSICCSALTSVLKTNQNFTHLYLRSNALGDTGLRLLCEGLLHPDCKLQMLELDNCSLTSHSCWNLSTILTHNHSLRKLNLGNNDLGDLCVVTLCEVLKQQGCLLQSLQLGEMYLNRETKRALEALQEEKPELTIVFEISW
# Chain of NACHT, LRR and PYD domains-containing protein 3 (Q8R4B8 whole entry, the tested form may be a part): as above
# Chain of NLR family CARD domain-containing protein 4 (Mus musculus) (Q3UP24 whole entry, the tested form may be a part): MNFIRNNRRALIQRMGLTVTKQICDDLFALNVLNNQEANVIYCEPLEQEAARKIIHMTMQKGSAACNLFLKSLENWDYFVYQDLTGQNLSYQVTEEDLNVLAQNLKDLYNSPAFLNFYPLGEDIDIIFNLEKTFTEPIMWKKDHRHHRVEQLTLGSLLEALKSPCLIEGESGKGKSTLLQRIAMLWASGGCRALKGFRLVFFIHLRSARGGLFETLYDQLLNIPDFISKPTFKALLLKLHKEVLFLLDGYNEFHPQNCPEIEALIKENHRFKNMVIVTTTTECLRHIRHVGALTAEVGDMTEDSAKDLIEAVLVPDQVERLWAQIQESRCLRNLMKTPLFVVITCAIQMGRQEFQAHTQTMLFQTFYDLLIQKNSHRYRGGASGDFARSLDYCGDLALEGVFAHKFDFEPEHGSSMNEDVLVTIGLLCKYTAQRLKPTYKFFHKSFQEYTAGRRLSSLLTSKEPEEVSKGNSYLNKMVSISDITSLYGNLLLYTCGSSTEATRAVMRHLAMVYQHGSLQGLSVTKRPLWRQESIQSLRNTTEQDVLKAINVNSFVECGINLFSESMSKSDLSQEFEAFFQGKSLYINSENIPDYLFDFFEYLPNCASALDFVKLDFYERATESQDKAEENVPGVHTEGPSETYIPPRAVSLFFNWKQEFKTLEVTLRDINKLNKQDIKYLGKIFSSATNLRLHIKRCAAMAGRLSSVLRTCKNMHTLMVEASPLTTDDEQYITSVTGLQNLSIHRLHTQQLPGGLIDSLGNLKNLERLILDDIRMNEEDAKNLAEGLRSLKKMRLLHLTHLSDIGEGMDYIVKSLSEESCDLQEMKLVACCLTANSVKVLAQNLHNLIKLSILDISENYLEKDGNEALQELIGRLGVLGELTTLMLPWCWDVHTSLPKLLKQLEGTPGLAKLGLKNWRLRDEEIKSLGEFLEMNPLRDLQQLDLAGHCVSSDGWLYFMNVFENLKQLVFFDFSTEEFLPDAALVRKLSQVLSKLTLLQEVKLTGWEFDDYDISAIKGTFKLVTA
Structure (SMILES),IC50 ([1]; read-out: IC50),further results
COC(=O)c1ccc(-c2cn(Cc3cc(Cl)ccc3OC)nn2)c(F)c1,1620 nM,
COC(=O)c1ccc(-c2cn(Cc3cccc(Cl)c3)nn2)cc1,2160 nM,
CNC(=O)c1ccc(-c2cn(Cc3cc(Cl)ccc3OC)nn2)cc1,4210 nM,
CCCOc1ccc(Cl)cc1Cn1cc(-c2ccc(C(=O)O)cc2)nn1,12000 nM,
CCCOc1ccc(Cl)cc1Cn1cc(-c2ccccc2)nn1,,inhibition [2]: Active; inhibition [3]: Active; inhibition [4]: Active; inhibition [5]: Active; inhibition [6]: inactive
COC(=O)c1cccc(-c2cn(Cc3cc(Cl)ccc3OC)nn2)c1,1610 nM,
CCCOc1ccc(Cl)cc1Cn1cc(-c2ccc(C(=O)OC)cc2)nn1,1210 nM,
COC(=O)c1ccc(-c2cn(Cc3c(OC)ccc(F)c3F)nn2)cc1,2860 nM,
COC(=O)c1ccc(-c2cn(Cc3cc(Cl)ccc3OC)nn2)cc1,,inhibition [3]: inactive; inhibition [5]: inactive; inhibition [7]: Active; inhibition [8]: Active; inhibition [9]: inactive; Activity [10]: Active; Activity [11]: Active; Activity [12]: Active; Activity [13]: Active
COC(=O)c1ccc(-c2cn(Cc3cc(Cl)ccc3OC)nn2)nc1,2310 nM,
COC(=O)c1ccc(-c2cn(Cc3ccccc3OC(F)F)nn2)cc1,8060 nM,
COC(=O)c1ccc(-c2cn(Cc3cc(F)cc(F)c3OC)nn2)cc1,,IC50 ([1]; j774.a1): Not Active
COC(=O)c1ccc(-c2cn(Cc3ccccc3)nn2)cc1,,IC50 ([1]; j774.a1): Not Active
COC(=O)c1ccc(-c2cn(Cc3cc(F)ccc3OC)nn2)cc1,1500 nM,
COC(=O)c1ccc(-c2cn(Cc3cc(F)c(F)cc3OC)nn2)cc1,2470 nM,
COC(=O)c1ccc(-c2cn(Cc3ccccc3OC)nn2)cc1,3720 nM,
COC(=O)c1ccc(-c2cn(Cc3cc(Cl)ccc3O[11CH3])nn2)cc1,,SUV [14]: > 3; Drug uptake [15]: Active; Drug uptake [16]: Active; Drug uptake [17]: Active; Drug uptake [18]: Active; Drug uptake [19]: Active
COC(=O)c1ccc(-c2cn(Cc3cc(Cl)ccc3C(F)(F)F)nn2)cc1,,IC50 ([1]; j774.a1): Not Active

# Further lines, with some results ahead:
IC50 ([1]; read-out: IC50),Structure (SMILES),further results
8360 nM,CCCOc1ccc(Cl)cc1Cn1cc(-c2ccc(C)cc2)nn1,
510 nM,COC(=O)c1ccc(-c2cn(Cc3cc(Cl)cc(OC)c3)nn2)cc1,
4280 nM,CCCOc1ccc(Cl)cc1Cn1cc(-c2ccc(F)cc2)nn1,
14000 nM,COc1ccc(Cl)cc1Cn1cc(-c2ccc(C(=O)O)cc2)nn1,
1070 nM,COC(=O)c1ccc(-c2cn(Cc3cc(Br)ccc3OC)nn2)cc1,
3130 nM,COC(=O)c1ccc(-c2cn(Cc3cc(Cl)ccc3O)nn2)cc1,
2030 nM,COC(=O)c1ccc(-c2cn(Cc3cc(Cl)ccc3OC)nn2)c(C)c1,
1310 nM,COc1ccc(-c2cn(Cc3cc(Cl)ccc3OC)nn2)cc1,
1510 nM,CCCOc1ccc(Cl)cc1Cn1cc(-c2ccc(S(N)(=O)=O)cc2)nn1,
12800 nM,CCCOc1ccc(Cl)cc1Cn1cc(-c2ccc(C(F)(F)F)cc2)nn1,
1430 nM,COc1ccc(Cl)cc1Cn1cc(-c2ccc(C(=O)N3CCC3)cc2)nn1,
810 nM,COC(=O)c1ccc(-c2cn(Cc3cc(C(F)(F)F)ccc3OC)nn2)cc1,
